Experimental data as given in the EternaBench riboswitch data.

Tested on: MS2 coat protein
Assay: apparent Kd, MS2 coat protein; higher = weaker binding; RNA-MaP array
Procedure, shortened: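 The designed RNAs, transcribed from sequenced DNA templates on an Illumina sequencing chip, were incubated with fluorescently labeled MS2 coat protein at room temperature. Protein ranged from 1.5 nM to 3 μM, with 0.8–1.5 h incubation at the lowest and 10–20 min at the highest concentrations, in Tris-HCl pH 7.5 buffer with KCl, MgCl2, BSA, DTT, tRNA and Tween20, with or without input ligand. The median of per-cluster binding-curve fits gives the apparent Kd, and designs measured on fewer than 10 clusters were excluded.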

[1] = designed as: OFF switch for flavin mononucleotide, no ligand
[2] = ligand present: flavin mononucleotide, designed as: OFF switch for flavin mononucleotide
[3] = designed as: ON switch for flavin mononucleotide, no ligand
[4] = ligand present: flavin mononucleotide, designed as: ON switch for flavin mononucleotide
[5] = designed as: OFF switch for theophylline, no ligand
[6] = ligand present: theophylline, designed as: OFF switch for theophylline
[7] = designed as: ON switch for tryptophan, no ligand
[8] = ligand present: tryptophan, designed as: ON switch for tryptophan
[9] = designed as: OFF switch for tryptophan, no ligand
[10] = ligand present: tryptophan, designed as: OFF switch for tryptophan

ACCGAUCGAGGAUAUACAGAACAAAAGAACAUGACGAAGAAACAUGAGGAUCACCCAUGUAGAAGGCGAAAAGA
apparent Kd [1]: 8.58 nM
apparent Kd [2]: 9.05 nM

CUUAUACAUGAGGAUCACCCAUGUGGUGAUACCAGCCACGAUCAAGGCCCUUGGCAGCACAAAGGGAAUAAUAUGAUUACAAAAC
apparent Kd (designed as: ON switch for theophylline, no ligand): 227 nM
apparent Kd (ligand present: theophylline, designed as: ON switch for theophylline): 212 nM

GCGCCUCCCAAGGAUAUAACGCGUCUCUAAGGAUUAGAAGGUGGGACAUGAGGAUCACCCAUGUGACUCCUUUA
apparent Kd [1]: 7.31 nM
apparent Kd [2]: 7.37 nM

CUUGUGGCACAGGAUAUUCCGACGUAAUCAAAUGAAGAAGGGUGCACAUGAGGAUCACCCAUGUGUGAACACAA
apparent Kd [1]: 12.3 nM
apparent Kd [2]: 26.8 nM

CGUUACAUAGAGAAGGUUCAUAAGAUCAAAUAACAUGAGGAUCACCCAUGUAUGUAAGCAUGAGGAAAGGAUAUCUACCGCCAG
apparent Kd [3]: 144 nM
apparent Kd [4]: 70.1 nM

AUCUGGAGAGGAUAUUGAUCGGAACACAUGAGGAUCACCCAUGUGAGCCCUCGUGUCCCUCAAGAAGGCUCGGGCG
apparent Kd [1]: 5.73 nM
apparent Kd [2]: 7.71 nM

GGCUUCCCAAGAGGAUAUGCGGUAAUUAUCUACAUGAGGAUCACCCAUGUUUUUAACUCAAGUCCGCAGAAGGCUUAAGGAUAU
apparent Kd [3]: 5.13 nM
apparent Kd [4]: 5 nM

AGGGUACAUGAGGAUCACCCAUGUUAGGAUAUGUCCGGUACGGCCGCCGUACCAGGCAACAGAAGGAACACAGC
apparent Kd [1]: 30.2 nM
apparent Kd [2]: 26.2 nM

CGGUAGUUUUAGAAGGAGCAACCAAGUUUACAUGAGGAUCACCCAUGUGUGAGGAUAUGUUAAGGCUAGGAUAUAAUAGAACCU
apparent Kd [1]: 25.4 nM
apparent Kd [2]: 23.4 nM

AUGCCACCAUACCGCAGUAAUACAUGAGGAUCACCCAUGUAGGAGGAUAUACUUUUGGUAAUGAUGUAGAAGGCCUAGUGGUAC
apparent Kd [3]: 5.91 nM
apparent Kd [4]: 6.09 nM

GUUAGUCCACGAGGAUAUCGAAAUCGGCCCAGUGAAUUUUCACAUGAGGAUCACCCAUGUCAUAUCGAGAAGGCGUCUGAAAGC
apparent Kd [1]: 35.7 nM
apparent Kd [2]: 41.9 nM

UCCUCGUUUACAUGAGGAUCACCCAUGUGCUCGUCUAAACAUUAGGAUAUCGACCCUCUGCGCAUCGAGAAGGAAUACGGCGAG
apparent Kd [1]: 192 nM
apparent Kd [2]: 204 nM

UAAGCACAUCAGAAGGCGCAUUAGUUGAACUUGCGAGGAUAUGAUCUGUCCUCAUCAACAUGAGGAUCACCCAUGUGUCAGCUC
apparent Kd [1]: 37.6 nM
apparent Kd [2]: 140 nM

CGAGUUUGCAAAGGAUAUCGGUUUUGAACAGACCGAGAAGGUUGACUGUACAUGAGGAUCACCCAUGUGUGCUCGAUAUAAAGA
apparent Kd [3]: 7.72 nM
apparent Kd [4]: 7.04 nM

ACCCUGUGAGGAUAUAUGCGGUUUGAACCAGAUCAGAAAUAAUAGAAGGCACAUGAGGAUCACCCAUGUUUCUC
apparent Kd [1]: 27.9 nM
apparent Kd [2]: 22.8 nM

UAUUGCAAUGUGAGGAUAUCUCAAGAAAAGACAAGAGAGAAGGCACAUGAGGAUCACCCAUGUUAGAAACAAAA
apparent Kd [1]: 19.3 nM
apparent Kd [2]: 110 nM

GUGAGACAUGAGGAUCACCCAUGUUAGGAUAUAAAAGGCAAACGUAAUGGCGAGGUUAAUAGAAGGAACAGAAA
apparent Kd [1]: 15.6 nM
apparent Kd [2]: 11.9 nM

AUGCACGGGCUAAUCUGCGAUUGGCACGAUACCAGAGAUCAAGACCUCCCUUGGCAGCGUGUCACAUGAGGAUCACCCAUGUGGA
apparent Kd [5]: 131 nM
apparent Kd [6]: 94.8 nM

AGUAGGCAUUCAGGAUAUGGGGAUUUCUCACUGCCACAUGAGGAUCACCCAUGUGGAAGGUACACCCAGAAGGGAAAGUGGUUA
apparent Kd [3]: 17 nM
apparent Kd [4]: 11.3 nM

AUACAAUCAGGAUAUACUAGGCGAUAACAGAUUAUGACGUCACAUGAGGAUCACCCAUGUAGAAGGGAUCAGGA
apparent Kd [1]: 39.2 nM
apparent Kd [2]: 53.1 nM

GCGGAACAUGAGGAUCACCCAUGUAAGGAUAUCGUGAGGGAACGGCAGCAACACUGAUCGAGAAGGUACAGGGC
apparent Kd [1]: 23 nM
apparent Kd [2]: 36.4 nM

CAAGACAUGAGGAUCACCCAUGUGGUGUACCGAGGACCGGUACGGCCGCCACUCGUUCAUCGGUCGACAAGCUACCCUUCAAGGU
apparent Kd [7]: 24.2 nM
apparent Kd [8]: 38.7 nM

GCCCUGCGCCCGGGACCGGCAAGAUCCAUGCGAGGACCGGUACGGCCGCCACUCGCAGACGUACAUGAGGAUCACCCAUGUCCUC
apparent Kd [9]: 565 nM
apparent Kd [10]: 663 nM

UCUUCAAUAGUAAGGAUAUCCAUAACAACAUUCAAGGAGAAGGUACAUGAGGAUCACCCAUGUGGAGUCAAUAA
apparent Kd [1]: 13.1 nM
apparent Kd [2]: 19.8 nM

UAUGUACAUGAGGAUCACCCAUGUCAGGAUAUCUUCGAUUAGACCAUUAGCGCCGCGGAGAGAAGGGACGUAGA
apparent Kd [1]: 16 nM
apparent Kd [2]: 15.1 nM

GAAUUAGUGUUGGAGGAUAUCCCAUGUCUUACAUGAGGAUCACCCAUGUCCGGACAACGACAAAAGGAGAAGGCCAUCAUCAUGUC
apparent Kd [3]: 772 nM
apparent Kd [4]: 80.8 nM

GCUCUACAGGAGAAGGUCAUAUCAUCGGUUAUUGAAGGAUAUCCUCAAGGGACGCUGAGGCGUACAUGAGGAUCACCCAUGUCC
apparent Kd [3]: 84.1 nM
apparent Kd [4]: 52.2 nM

AUAUUGUUUAUAGGAUAUUACACUAAGGUGACAUGAGGAUCACCCAUGUCCUCAACCACACGACUUAAGAAGGAUAAACGUUGG
apparent Kd [1]: 46.5 nM
apparent Kd [2]: 54.9 nM

UAAAGCUGAAAGAAGGCUCCAUCGCUAGUACUGAGAGGAUAUUUCGUUGUUGACAUGAGGAUCACCCAUGUGGUUCGCCGGGCC
apparent Kd [3]: 49.4 nM
apparent Kd [4]: 26.8 nM

CCUCACUUGAAGAAGGACAGCUUCGGUCACAUCGGAACAUGAGGAUCACCCAUGUGACGCGUGGUGUAGGAUAUUCGUAAGGCA
apparent Kd [1]: 57.6 nM
apparent Kd [2]: 147 nM

AGUAGACGAGGAUAUACGGGCAUAUUUGAUAAGAAGAACAGACAUGAGGAUCACCCAUGUAGAAGGCGAGGCUA
apparent Kd [1]: 11.1 nM
apparent Kd [2]: 10.6 nM

UACGGUGCAGGAUAUCGAAUUUCAAACAUGAGGAUCACCCAUGUCUAAUAUGGCGACUAACGAGAAGGGCAGGAAG
apparent Kd [1]: 16.2 nM
apparent Kd [2]: 16 nM

GACAUGAGGAUCACCCAUGUUAAAGAUCCCAGCAUGCAACUCAGAAGGCUAAACUGUGGAUAGAAAGAGGAUAUGAGUUUAUAC
apparent Kd [1]: 9.62 nM
apparent Kd [2]: 9.57 nM

GUAUGAGAAGCAUAUACAUGAGGAUCACCCAUGUCCUCAGCGGAGGAUAUGUCUUUCAGGAGUAUACAGAAGGCCGCGGAAUUC
apparent Kd [1]: 346 nM
apparent Kd [2]: 260 nM

GGAACAUGAGGAUCACCCAUGUAAUCACGACGAGGACCGGUACGGCCGCCACUCGUAUUCACGCAAGGUAGAGGAAUACGUAGGC
apparent Kd [9]: 12.6 nM
apparent Kd [10]: 13.8 nM

UAACCAUGCAAAGGAUAUCCAAUACUAUGAGACGGAGAAGGUAGAAACAUGGAGAAUUCCUACAUGAGGAUCACCCAUGUUAGA
apparent Kd [1]: 387 nM
apparent Kd [2]: 245 nM

CGCGGACCACCUGAUACCAGCGCAGUCAUGCAUGAACCCAACAUGAGGAUCACCCAUGUACGCCCUUGGCAGCAGGGAAAAGUCG
apparent Kd [5]: 161 nM
apparent Kd [6]: 267 nM

CAAAACUGAGGAUAUACAAAGAAAUGGAACAUAGUACAGUAACAUGAGGAUCACCCAUGUAGAAGGCAGGACUA
apparent Kd [1]: 6.01 nM
apparent Kd [2]: 6.6 nM

AGAUCCCUGGUGAGGAUAUGUGAGACAUUCCCAGGACAGAAGGCACAUGAGGAUCACCCAUGUGUUGGGUAAUU
apparent Kd [1]: 6.32 nM
apparent Kd [2]: 6.65 nM

UCAUGCUGAGGAUAUACAUGAGGAUCACCCAUGUACAGAAUAAGGGAGUGCCAUCAAAGUAGAAGGCAGGACGU
apparent Kd [1]: 14.4 nM
apparent Kd [2]: 14.6 nM

AUUGACUCAGAGAAGGGACUCAACAUGAGGAUCACCCAUGUUCUUUCGAAUAAAGGCUCUUAGGGUCAGGAUAUCUGUACGUAA
apparent Kd [3]: 9.6 nM
apparent Kd [4]: 9.99 nM

GGGAUCGGAGGAUAUCGGUGGUUUAACAUGAGGAUCACCCAUGUGAAUAAACAAGUGGAGCGAGAAGGCCGGCGCU
apparent Kd [1]: 14.7 nM
apparent Kd [2]: 9.97 nM

GUAACGUGCAAAGGAUAUAUACAUGAGGAUCACCCAUGUCGGAAUGAGAUCAAGGUCGCUCGCCUAUAGAAGGUUGGCGCUACU
apparent Kd [1]: 86.7 nM
apparent Kd [2]: 43.9 nM

GCGUGACAUGAGGAUCACCCAUGUAGACUUGUGGAAGGAUAUACGAGAGUUCGAGUUAAGGUAGAAGGUCCCGAUG
apparent Kd [3]: 41.3 nM
apparent Kd [4]: 16.3 nM

UGCUUUUACGGAGGAUAUCUUUGGUCGUUAUGAAGAGAAGGCCGUCCUAACAUGAGGAUCACCCAUGUAUCUCAUUACAGUCUC
apparent Kd [3]: 22.9 nM
apparent Kd [4]: 16.3 nM

UCAGAUGUGAAGGAUAUUCCGCGAGCAGCUACGGAAGAAGGUCAAACAUGAGGAUCACCCAUGUGUCUCCCGGG
apparent Kd [1]: 14.4 nM
apparent Kd [2]: 22.4 nM

CCUGUGAUCCACAUGAGGAUCACCCAUGUAUAAGUGAUUGACAGAAGGAGAGCAUGCUUGUGAUUCUAGGAUAUGUUUCUCAUA
apparent Kd [1]: 25.2 nM
apparent Kd [2]: 25.9 nM

CAUGACAUGAGGAUCACCCAUGUAUCCAGUCGAGGACCGGUACGGCCGCCACUCGGUGCCUUCAAAUUUACAGACAGGUGACAGG
apparent Kd [7]: 33.7 nM
apparent Kd [8]: 22.8 nM

CUACAUGGGCUCGAUACCAGUCAGCUCUCGCGUCUCUCAGACAUGAGGAUCACCCAUGUUGACCCUUGGCAGCGACGAUGUAGGC
apparent Kd [5]: 79.8 nM
apparent Kd [6]: 500 nM

UUAUCGGUCUCAGGAUAUCAGUAUCACUCAUUAUGAGAAGGGAGACACUCCGGAACAUGAGGAUCACCCAUGUGGGCCUUGGGU
apparent Kd [1]: 172 nM
apparent Kd [2]: 103 nM

ACUGCUUUAGCGGCCGCCACUACAUGGACACUUACACUUUCUUGUUACAUGAGGAUCACCCAUGUUAGGACCGGGCUUGUACGGA
apparent Kd [9]: 62.1 nM
apparent Kd [10]: 78.2 nM

CUCGCGUGAGGAUAUGCCACGCCCGAAAGGCCGGGUCAUCGGCAGAAGGCACAUGAGGAUCACCCAUGUAUCGC
apparent Kd [1]: 13.3 nM
apparent Kd [2]: 63.9 nM

AAGUUACACAAGAAGGAGGGCGACUUUUUCACAUGAGGAUCACCCAUGUAUCCUCUUGGAGGAACCUAGGAUAUUGCUAAGCGU
apparent Kd [1]: 175 nM
apparent Kd [2]: 170 nM

UCUAACCUAGGAUAUACAUGCCUUGCGUAGCACAUCCGUUUACAUGAGGAUCACCCAUGUAGAAGGAGGGACGG
apparent Kd [1]: 6.55 nM
apparent Kd [2]: 8.51 nM
